Source: ChEMBL document CHEMBL1125306, “5,10-Methylenetetrahydro-5-deazafolic acid and analogues: synthesis and biological activities” (J Med Chem, 1992)

Key:
Dihydrofolate reductase [1] = target: T1, Dihydrofolate reductase (Homo sapiens, UniProt P00374); assay: Compound was evaluated for the inhibition of recombinant human Dihydrofolate reductase (DHFR)
T1 sequence (P00374 whole entry): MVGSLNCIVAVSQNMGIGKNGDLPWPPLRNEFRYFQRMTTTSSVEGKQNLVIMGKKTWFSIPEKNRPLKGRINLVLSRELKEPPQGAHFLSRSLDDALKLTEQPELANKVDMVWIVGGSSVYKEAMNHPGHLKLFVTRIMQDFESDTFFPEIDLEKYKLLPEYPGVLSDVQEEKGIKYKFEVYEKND

Thymidylate synthase [2] = target: T2, Thymidylate synthase (Lactobacillus casei, UniProt P00469); assay: Compound was evaluated for the inhibition of Lactobacillus casei thymidylate synthase; parameters: species or system Lacticaseibacillus casei
T2 sequence (P00469 whole entry): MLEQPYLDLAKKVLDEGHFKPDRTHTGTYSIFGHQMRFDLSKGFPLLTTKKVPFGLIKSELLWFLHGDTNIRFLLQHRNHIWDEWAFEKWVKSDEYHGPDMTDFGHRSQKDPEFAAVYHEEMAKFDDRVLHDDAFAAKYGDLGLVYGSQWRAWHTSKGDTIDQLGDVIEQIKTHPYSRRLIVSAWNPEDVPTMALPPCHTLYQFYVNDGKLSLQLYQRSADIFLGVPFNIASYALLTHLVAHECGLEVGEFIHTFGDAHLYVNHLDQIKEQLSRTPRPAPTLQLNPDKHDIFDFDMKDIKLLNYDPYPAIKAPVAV

[3] = target: T3, Dihydrofolate reductase (Homo sapiens) (UniProt P00374); assay: Percent inhibition against human DHFR; details: concentration not given here
T3 sequence (whole entry): T1 sequence (P00374 whole entry)

Manca [4] = assay: Compound was evaluated for the inhibition of Manca human lymphoma cell growth; format: functional, cell-based
Summary of the method: (§1)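 Manca human lymphoma cells grown in RPMI medium with 10% fetal calf serum. Growth was estimated by tetrazolium reduction.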

[5] = target: GAR formyltransferase (Lactobacillus casei); assay: Compound was evaluated for the inhibition of Glycinamide ribonucleotide formyl transferase (GAR) with formyl (6R) tetrahydrofolate as substrate
Dihydrofolate reductase [6] = target: T1, Dihydrofolate reductase; assay: Compound was evaluated for the inhibition of recombinant human Dihydrofolate reductase (DHFR); no inhibition
Dihydrofolate reductase [7] = target: Dihydrofolate reductase (Lactobacillus casei, UniProt P00381); assay: Compound was evaluated for the inhibition of Lactobacillus casei DHFR; parameters: species or system Lacticaseibacillus casei
Dihydrofolate reductase (Lactobacillus casei, UniProt P00381), sequence (P00381 whole entry): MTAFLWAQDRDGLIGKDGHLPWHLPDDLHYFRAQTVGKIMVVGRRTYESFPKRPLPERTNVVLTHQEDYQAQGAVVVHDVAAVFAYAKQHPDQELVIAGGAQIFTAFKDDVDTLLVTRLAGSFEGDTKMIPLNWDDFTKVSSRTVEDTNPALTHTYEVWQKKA

Thymidylate synthase [8] = target: Thymidylate synthase (Homo sapiens, UniProt P04818); assay: Compound was evaluated for the inhibition of recombinant human thymidylate synthase
Thymidylate synthase (Homo sapiens, UniProt P04818), sequence (P04818 whole entry): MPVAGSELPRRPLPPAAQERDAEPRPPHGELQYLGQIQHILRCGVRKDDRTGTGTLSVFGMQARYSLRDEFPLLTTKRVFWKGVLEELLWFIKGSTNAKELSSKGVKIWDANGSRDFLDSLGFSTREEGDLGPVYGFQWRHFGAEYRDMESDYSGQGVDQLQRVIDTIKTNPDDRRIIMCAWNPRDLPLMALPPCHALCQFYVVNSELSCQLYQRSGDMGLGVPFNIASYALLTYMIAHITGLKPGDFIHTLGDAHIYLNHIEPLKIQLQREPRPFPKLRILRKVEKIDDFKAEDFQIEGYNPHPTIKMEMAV

Manca [9] = assay: Compound was evaluated for the inhibition of Manca human lymphoma cell growth; no inhibition; format: functional, cell-based; summary of the method: as §1

SMILES	IC50 (Dihydrofolate reductase [1]) [µM]	IC50 (Thymidylate synthase [2]) [µM]	inhibition [3] [%]	IC50 (Manca [4]) [µM]	IC50 [5] [µM]	IC50 (Dihydrofolate reductase [6]) [µM]	IC50 (Dihydrofolate reductase [7]) [µM]	IC50 (Thymidylate synthase [8]) [µM]	IC50 (Manca [9]) [µM]
Nc1nc(O)c2c(ncc3cn(-c4ccc(C(=O)NC(CCC(=O)O)C(=O)O)cc4)cc32)n1 (stereo not drawn)	> 80	> 100	23	42	–	–	–	–	–
Cc1c2cnc3nc(N)nc(O)c3c2c(C)n1C	–	95	–	> 10	> 95	> 95	–	–	–
Nc1nc(O)c2c(n1)NCC1CN(c3ccc(C(=O)NC(CCC(=O)O)C(=O)O)cc3)CC21 (stereo not drawn)	> 40	–	34	–	–	–	5	> 40	> 20
